Active and inactive are the calls of the source. No cut-off for these calls is given here.
Experiments:
[1] = system: Human immunodeficiency virus 1; assay: Antiviral activity against HIV1 LAI infected in CEMx174 cells coexpressing GFP after 5 days by fluorimetry; assay type: functional, organism-based; conditions: for EC50: Human immunodeficiency virus 1, LAI, CEMx174, 120 h
In short: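 Cells (4000/well) pre-incubated with compound diluted in DMSO for 1 h at 37 °C, 5% CO2, then infected with HIV-1 LAI at MOI 3 and cultured 5 days at 37 °C, 5% CO2. EC50 is the concentration inhibiting viral replication by 50%. Values are geometric means of two determinations (n = 2), each within 25% of the mean.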

[2] = Cytotoxicity against human CEmx174 cells; assay type: cell-based
In short: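 CC50 is the concentration that reduces viability of uninfected cells by 50%. Reported as the geometric mean of two determinations (n = 2), each within 25% of the mean.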

[3] = Half life in human liver microsomes at 2 uM; assay type: ADME, Microsome
In short: (§1)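 Compound at 2 µM final was incubated with rat or human liver microsomes (0.5 mg/mL protein) in potassium phosphate buffer with 0.2% DMSO final. Reaction was started with NADPH and stopped at 0, 5, 10, 30, 60 and 120 min. Loss of parent was measured by LC/MS (ESI quadrupole, water/acetonitrile with 0.1% formic acid gradient). Values are geometric means of n = 2.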

[4] = Half life in rat liver microsomes at 2 uM; assay type: ADME, Microsome; in short: as §1

Row | Compound | EC50 [1] [µM] | half-life at 2 µM [3] [min] | half-life at 2 µM [4] [min] | CC50 [2] [µM] | Activity [1]
1 | CCC1=C(c2nc(C3CCCCC3)cs2)[C@H](c2ccc(O)c(Cl)c2)NC(=O)N1 | 0.078 | 682 | 30 | > 10 | –
2 | CCC1=C(C(=O)O)[C@H](c2cccc(O)c2)NC(=O)N1 | – | – | – | – | inactive
3 | Cc1ccnc2c1NC(=O)c1cccnc1N2C1CC1 [NEVIRAPINE] | – | – | – | > 10 | –
4 | CCC1=C(c2nc(C3CCCCC3)c[nH]2)[C@H](c2ccc(O)c(F)c2)NC(=O)N1 | > 10 | – | – | > 10 | –
5 | CCC1=C(C(=O)CCc2ccccc2)[C@H](c2ccc(O)c(Cl)c2)NC(=O)N1 | > 10 | – | – | > 10 | –
6 | CCC1=C(c2nc(C3CCCCC3)co2)[C@H](c2ccc(O)c(Cl)c2)NC(=O)N1 | 0.116 | 132 | 54 | > 10 | –
7 | CCC1=C(C(=O)O)[C@H](c2ccc(O)c(Cl)c2)NC(=O)N1 | – | – | – | – | inactive
8 | CCC1=C(C(=O)OCC2CCCCC2)[C@H](c2cccc(O)c2)NC(=O)N1 | – | 11 | 1.5 | > 10 | –
9 | O=C1NC2=C(C(=O)OCC2)C(c2cccc(O)c2)N1 (stereo not given) | > 10 | – | – | > 10 | –
10 | CCC1=C(C(=O)CC2CCC(OC)CC2)[C@H](c2ccc(O)c(Cl)c2)NC(=O)N1 (stereo not given in full) | > 10 | – | – | > 10 | –
11 | O=C1NC2=C(C(=O)OC2)C(c2cccc(O)c2)N1 (stereo not given) | > 10 | – | – | > 10 | –
12 | CCC1=C(C(=O)CC2CCC(C(C)C)CC2)[C@H](c2ccc(O)c(Cl)c2)NC(=O)N1 (stereo not given in full) | 1.4 | – | – | > 10 | –

Second part, led by results:

Row | EC50 [1] [µM] | half-life at 2 µM [3] [min] | half-life at 2 µM [4] [min] | Compound | CC50 [2] [µM] | Activity [1]
13 | 0.42 | – | – | CCC1=C(C(=O)CCC2CCCC2)[C@H](c2ccc(O)c(Cl)c2)NC(=O)N1 | > 10 | –
14 | 0.019 | 36 | 7 | CCC1=C(C(=O)OCC2CCCCC2)[C@H](c2ccc(O)c(Cl)c2)NC(=O)N1 | > 10 | –
15 | 3.28 | – | – | CCC1=C(C(=O)CC2CCCC2)[C@H](c2ccc(O)c(Cl)c2)NC(=O)N1 | > 10 | –
16 | 0.403 | 22 | 5 | CCC1=C(C(=O)CCC2CCCCC2)[C@H](c2ccc(O)c(Cl)c2)NC(=O)N1 | > 10 | –
17 | 0.48 | – | – | CCC1=C(C(=O)CC2CCC(C)CC2)[C@H](c2ccc(O)c(Cl)c2)NC(=O)N1 (stereo not given in full) | > 10 | –
18 | 0.087 | 24 | 16 | CCC1=C(C(=O)CC2CCC(CC)CC2)[C@H](c2ccc(O)c(Cl)c2)NC(=O)N1 (stereo not given in full) | > 10 | –
19 | 0.983 | 18 | 7 | CCC1=C(C(=O)CC2CCCCC2)[C@H](c2ccc(O)c(Cl)c2)NC(=O)N1 | > 10 | –
20 | 0.329 | – | – | CCC1=C(C(=O)CCC2CCCCCC2)[C@H](c2ccc(O)c(Cl)c2)NC(=O)N1 | > 10 | –
